Compound activity deposited in PubChem by several laboratories.
The full list was thinned out, with hits kept by preference.
T cruzi repl: inhibitors of intracellular T. cruzi growth, primary screen, luminescence, NIH3T3 host cells | T. cruzi beta-gal in NIH3T3, 90 h | inhibition, % (test concentration not listed) | 1.4% of 300,000 active | AID 1885, 2009;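 active = mean inhibition across valid replicates above about 55%, limit read from the data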;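 note: signal also drops with host cell toxicity which is not excluded here; higher percent means less beta-gal luminescence so fewer parasites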
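System – NIH/3T3 host cells with β-galactosidase reporter T. cruzi · Doses – single 50 nL compound addition per well in DMSO · Reagent – 5000 T. cruzi trypomastigotes/well · Medium – Low-serum DMEM with 2% FBS · Timing – ≥90 h infection period, 3 h prior cell attachment · Evaluation – parasite load inhibition, % · Technique – GalScreen luminescence, 60 min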
HSF1 inh: HSF1 inhibitors in luciferase reporter cells, primary screen, cell-based, NIH3T3, luminescence; NIH3T3-HGL HSE-luciferase, MG132-induced, luminescence 8 h; hits give low values; activity change, negative = inhibition, % at 7.5 µM (by protocol); 0.77% of 300,000 active;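 active = more than half of replicate wells show activity change below -50%, luminescence cut by over half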;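 note: luciferase reports HSF-1 transcriptional activity via heat shock element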
HSF-1 act: HSF-1 activators, primary screen, NIH3T3-HGL cells, MG132 stress, luminescence, single point; AID 504408, 2011; NIH3T3-HGL HSF-1 luciferase reporter, 8 h; 100% = twice DMSO control signal; activation, % at 9 µM; 1.7% of 300,000 active;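 active = mean replicate activation of at least 50% with a set share of replicates each reaching 50%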
Hsp70 activator: Hsp70 transcriptional activators, primary screen, cell-based, HeLa, Hsp70 promoter luciferase, luminescence, 10 µM; HeLa Hsp70 promoter luciferase reporter; scaled: vehicle 0, proteasome-inhibitor control 100%; activation, % at 10 µM; 0.04% of 200,000 active;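 active = activation above the mean across all tested compounds plus 3 SD, cutoff set per campaign, cut at about 5.5% in these data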
Lmaj promast: Leishmania major promastigote growth inhibition, primary screen; Leishmania major promastigotes, resazurin fluorescence viability; inhibition, % at 10 µM; AID 1063, 2008; 9% of 200,000 active; in the data active = inhibition above about 50%;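 note: promastigotes grown with compound for 44 hours at 28 °C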
Of the large screens only hits and unclear results are named; the others gave an inactive call.

O=C(Cc1ccc(Cl)cc1Cl)Nc1cccc(S(=O)(=O)Nc2ccccc2F)c1	Lmaj promast 75.1
CC(C)c1ccccc1NC(=O)COc1ccc(C(=O)NCCc2ccccc2)cc1	Lmaj promast 71
C=CCn1c(-c2ccc(OC)cc2)csc1=Nc1c(C)n(C)n(-c2ccccc2)c1=O	Lmaj promast 93.1
O=C1CN(C(=O)CN2CCCC2)C(c2ccccc2)c2cc(Br)ccc2N1 (stereo not given)	Lmaj promast 64
C/C(CC(=O)Nc1ccc(Cl)cc1)=N\NC(=O)C(=O)N1CCCCC1	none (no result: T cruzi repl, HSF1 inh, HSF-1 act)
NC(=S)NCc1cccnc1	none
COc1ccc(C(c2nnnn2CS(=O)(=O)c2ccc(C)cc2)N2CCN(Cc3ccccc3)CC2)cc1 (stereo not given)	Lmaj promast 62.6
O=C(CCCCCNC(=O)N1CCn2c1nc1ccccc12)N[C@@H](Cc1ccccc1)C(=O)O	none (no result: Hsp70 activator, Lmaj promast)
CC(=O)Nc1ccc(S(=O)(=O)Oc2ccc3c(c2)C(C)=CC(C)(C)N3)cc1	none
CCC(CC)C1C(C#N)=C(N)Oc2n[nH]c(C)c21 (stereo not given)	Lmaj promast 99
COc1ccc(C2N(S(=O)(=O)c3ccccc3)CCN2S(=O)(=O)c2ccc(C)cc2)cc1 (stereo not given)	Lmaj promast 100
O=C(NCCc1ccccc1)c1ccc(NC(=O)c2cccnc2)cc1	none (no result: Hsp70 activator, Lmaj promast)
CCn1ccnc1CN(C)Cc1cn[nH]c1-c1ccc(OC)c(F)c1	none
CCOC(=O)Cn1nnnc1CN(Cc1ccc(OC)cc1)Cc1cc2cc(C)ccc2[nH]c1=O	none
Cc1ccc(Nc2nc(N)c([N+](=O)[O-])c(N3CCCC(C)C3)n2)cc1C (stereo not given)	none
CCOc1ccccc1CN1CCN(CC2=Cc3cc(OC)ccc3OC2)CC1CCO (stereo not given)	T cruzi repl 55 (no result: Hsp70 activator, Lmaj promast)
COCCn1c(SCc2ccc(OC)c(F)c2)nnc1-c1ccncc1	none (no result: Hsp70 activator, Lmaj promast)
COC(=O)c1cn(CCOc2ccc(C)cc2)c2ccccc12	HSF-1 act 100
O=C(N=C1c2ccccc2CN1c1ccc(F)c(Cl)c1)c1cccnc1Cl	HSF-1 act 69
COc1cccc2cc(C(=O)OC3CCN(C)CC3)c(=O)oc12	HSF1 inh -68
CC(C)(C)NC(=O)Cn1nnc(-c2ccc(OCc3c(F)cccc3Cl)cc2)n1	none (no result: Hsp70 activator, Lmaj promast)
COc1cc(/C=N/NC(=O)C(Cc2c[nH]c3ccccc23)NC(=O)OCC(C)C)cc([N+](=O)[O-])c1OCc1ccccc1 (stereo not given)	Lmaj promast 90.7
Cc1ccc(N=Nc2c(N)[nH]n3c(=O)cc(-c4ccccc4)nc23)cc1	Lmaj promast 93.8 (no result: T cruzi repl, HSF1 inh, HSF-1 act)
CCOC(=O)c1cc2c(ccn2C)n1CC(=O)N1CCC(Cc2ccccc2)CC1	Lmaj promast 95
COc1ccc(N(C(=O)CCl)C(C(=O)NCCc2ccccc2)c2cccs2)cc1 (stereo not given)	HSF1 inh -93, Lmaj promast 100
CCN(Cc1ccncc1)C(=S)Nc1c(C)cccc1C	none
COc1ccc(CCN2C(=O)CC(NNC(=O)c3ccccc3Br)C2=O)cc1OC (stereo not given)	Lmaj promast 56
COC(=O)c1ccsc1NS(=O)(=O)c1ccccc1	none (no result: Hsp70 activator, Lmaj promast)
CCCCc1cc(=O)oc2cc(C)cc(O)c12	Lmaj promast 82
O=C(NCCCn1ccnc1)c1cc2c(s1)CCCCC2	Lmaj promast 60
Cc1ccc(C2(CCNS(=O)(=O)c3ccc(C)cc3)CCOC(C(C)C)C2)cc1 (stereo not given)	Lmaj promast 63 (no result: HSF1 inh, HSF-1 act)
O=C(CN1C(=O)S/C(=C\c2ccccc2F)C1=O)NC1C=CS(=O)(=O)C1 (stereo not given)	none (no result: Hsp70 activator, Lmaj promast)
CCNCc1cc(OCC)c(OCC(=O)NCCc2ccccc2)cc1Cl	Lmaj promast 99
O=C(Cc1c(F)cccc1Cl)Nc1cccc(S(=O)(=O)NC2=NCCCCC2)c1	none (no result: Hsp70 activator, Lmaj promast)
